This note sets out measurements from ChEMBL document CHEMBL3774362, “Design, synthesis, and evaluation of 2-piperidone derivatives for the inhibition of β-amyloid aggregation and inflammation mediated neurotoxicity” (Bioorg Med Chem, 2016).

The structures appear in SMILES notation. Calls of active or inactive are those of the source. The rule behind the calls is not given here.

Data set [1] deals with Amyloid-beta precursor protein (Homo sapiens) (UniProt P05067). The data set is described as follows: Inhibition of Amyloid beta (1 to 42) (unknown origin) self aggregation at 20 uM for 24 hrs by Thioflavin T-based fluorometric assay. Summed up:
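Aβ1–42 was HFIP-pretreated and dissolved in DMSO to a 200 μM stock. It was mixed with compound in PBS pH 7.4, compound final 20 μM. Incubation was 24 h at room temperature with shaking. 5 μM ThT in 50 mM glycine–NaOH pH 8.5 was then added. Fluorescence was read at ex 435 nm / em 490 nm. Mean ± SD of three independent measurements, each in duplicate.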

The test system of data set [2] is BV-2. The data set can be described thus: Neuroprotective activity in mouse BV2 cells assessed as inhibition of LPS-stimulated IL6 production preincubated for 3 hrs followed by LPS treatment for 12 hrs by ELISA. The class given is functional, cell-based. Summed up: (§1)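 BV-2 microglia were seeded 2 × 10^4 cells/well and pretreated 3 h with compound at 0.0016, 0.008, 0.04, 0.2 and 1 μmol/L. They were then stimulated with LPS (1 μg/mL) for 12 h. Clarified supernatants were assayed by ELISA for the named cytokine.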

Data set [3] deals with BV-2. The data set can be described thus: Neuroprotective activity in mouse BV2 cells assessed as inhibition of LPS-stimulated TNFalpha production preincubated for 3 hrs followed by LPS treatment for 12 hrs by ELISA. The class given is functional, cell-based. Summed up:
as §1
Background: ELISA stands for enzyme-linked immunosorbent assay.

Data set [4] concerns BV-2. The data set is described as follows: Neuroprotective activity in mouse BV2 cells assessed as inhibition of LPS-stimulated IL-1beta production preincubated for 3 hrs followed by LPS treatment for 12 hrs by ELISA. Type of data set: functional, cell-based. Summed up: as §1
The nature of data set [5]: Cytotoxicity against mouse BV2 cells assessed as cell viability at 5 uM by MTT assay. Type of data set: cell-based. To be noted: bv-2, 5 µM. Summed up: (§2)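 BV-2 murine microglia kept in DMEM-H with 10% FBS at 37 °C, 5% CO2. Cells seeded 1 × 10^4 cells/well and cultured 24 h. Compound then added at 0.008, 0.04, 0.2, 1 and 5 μmol/L, with or without LPS. Viability read by MTT as absorbance at 490 nm.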

Data set [6] can be described thus: Cytotoxicity against mouse BV2 cells assessed as cell viability at 0.008 to 5 umol/L by MTT assay in presence of LPS. The class given is cell-based. Conditions: bv-2. Summed up:
as §2

For data set [7], the target named is Myeloid differentiation primary response protein MyD88 (Homo sapiens) (UniProt Q99836). The data set can be described thus: Inhibition of Flag-tagged MyD88-HA-tagged MyD88 (unknown origin) homodimerization transfected in HEK293 cells after 7 hrs by Co-immunoprecipitation assay. Type of data set: cell-based. Summed up: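 HEK293 cells were seeded at 9 × 10^5/well and transfected with Flag-MyD88 and HA-MyD88 plasmids. Compound was added 7 h after transfection at 10 and 40 μM. Cells were harvested 24 h post-transfection and lysed in RIPA. Lysates were precleared with protein A/G beads and immunoprecipitated with anti-HA on A/G beads at 4 °C. Captured Flag-MyD88 was detected by western blot.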
Sequence of Myeloid differentiation primary response protein MyD88 (Homo sapiens) (Q99836 whole entry): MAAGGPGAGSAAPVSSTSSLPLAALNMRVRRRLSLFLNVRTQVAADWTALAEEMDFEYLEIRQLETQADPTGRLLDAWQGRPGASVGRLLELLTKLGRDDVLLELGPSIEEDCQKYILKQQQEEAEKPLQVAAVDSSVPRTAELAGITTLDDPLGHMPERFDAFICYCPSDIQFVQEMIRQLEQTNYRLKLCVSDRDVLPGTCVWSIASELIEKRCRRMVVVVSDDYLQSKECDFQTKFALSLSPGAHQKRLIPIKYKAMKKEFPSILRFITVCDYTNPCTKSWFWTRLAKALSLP

For data set [8], the system named is SH-SY5Y. The data set can be described thus: Cytotoxicity against human SH-SY5Y cells at 5 uM by MTT assay. The class given is cell-based. Summed up: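 SH-SY5Y (DMEM/F-12, 10% FBS, 37 °C, 5% CO2) seeded 1 × 10^4 cells/well, grown 24 h, then exposed to compound at 0.04, 0.2, 1 and 5 μmol/L for 24 h. MTT added for a further 4 h; absorbance read at 490 nm. Mean ± SD of three independent experiments.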
(Tetrazolium assays rely on reduction of a dye to a coloured formazan, in cell work by metabolically active cells.)

Data set [9] concerns the target Amyloid-beta precursor protein (Homo sapiens) (UniProt P05067). The data set can be described thus: Inhibition of Amyloid beta (1 to 42) (unknown origin) self aggregation for 24 hrs by Thioflavin T-based fluorometric assay.
Data set [10] concerns SH-SY5Y. The data set is described as follows: Neuroprotective activity against LPS-induced toxicity in human SH-SY5Y cells assessed as cell viability using compound-conditioned media from LPS-stimulated BV2 cells at 5 uM by MTT assay. The class given is functional. Summed up: (§3)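 BV-2 cells were seeded 2 × 10^4/well and pretreated 3 h with compound at 0.2, 1 and 5 μM. They were then stimulated 12 h with LPS 1 μg/mL, and the supernatant was clarified as conditioned medium. SH-SY5Y cells were seeded 5 × 10^3/well, grown 24 h and serum-starved overnight, then exposed to the conditioned medium. Viability was read by MTT at 490 nm. Mean ± SD of three independent experiments.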

For data set [11], the system named is SH-SY5Y. The data set is described as follows: Neuroprotective activity against LPS-stimulated toxicity in human SH-SY5Y cells using compound-conditioned media from LPS-stimulated BV2 cells by MTT assay. Type of data set: functional, cell-based. Summed up:
as §3

The target in data set [12] is Amyloid-beta precursor protein (Homo sapiens) (UniProt P05067). The data set is described as follows: Inhibition of Amyloid beta (1 to 42 residues) (unknown origin) assessed as no fibril formation at 50 uM after 4 days by atomic force microscopic analysis. Summed up: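 Aβ1–42 was pretreated with HFIP and taken up in DMSO. It was incubated in PBS pH 7.4 for 4 days at 30 °C, with or without compound. Final concentrations were 25 μM peptide and 50 μM compound. 10 μL aliquots were deposited on mica for 10 min, rinsed with water and dried under nitrogen. Samples were imaged by tapping-mode AFM.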
Sequence of Amyloid-beta precursor protein (Homo sapiens) (P05067 whole entry, the tested form may be a part): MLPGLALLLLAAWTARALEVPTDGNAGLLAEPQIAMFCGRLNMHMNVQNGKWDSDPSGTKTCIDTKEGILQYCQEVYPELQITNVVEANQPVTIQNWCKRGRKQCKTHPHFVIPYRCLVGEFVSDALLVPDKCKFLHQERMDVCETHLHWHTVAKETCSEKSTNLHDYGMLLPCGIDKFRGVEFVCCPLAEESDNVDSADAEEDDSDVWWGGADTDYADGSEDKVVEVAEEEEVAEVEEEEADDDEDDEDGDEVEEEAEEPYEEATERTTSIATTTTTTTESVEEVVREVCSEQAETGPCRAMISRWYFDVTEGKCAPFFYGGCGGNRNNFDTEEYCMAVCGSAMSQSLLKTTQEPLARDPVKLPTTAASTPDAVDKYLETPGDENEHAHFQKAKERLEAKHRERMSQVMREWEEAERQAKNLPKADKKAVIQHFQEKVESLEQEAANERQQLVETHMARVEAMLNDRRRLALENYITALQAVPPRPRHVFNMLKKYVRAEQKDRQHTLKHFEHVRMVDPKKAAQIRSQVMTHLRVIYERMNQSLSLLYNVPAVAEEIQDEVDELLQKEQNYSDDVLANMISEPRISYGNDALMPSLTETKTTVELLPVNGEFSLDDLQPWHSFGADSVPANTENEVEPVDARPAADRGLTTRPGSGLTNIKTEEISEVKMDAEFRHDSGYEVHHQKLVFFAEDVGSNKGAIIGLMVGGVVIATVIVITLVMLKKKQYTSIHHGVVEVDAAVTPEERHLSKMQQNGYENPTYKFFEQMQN

By inhibition is commonly meant the relative decrease from the control value, in per cent. As for `Cc1ccc(CN2C(=O)C[C@@H](c3ccccc3Cl)[C@H]([N+](=O)[O-])[C@H]2c2ccc(O)cc2)cc1` (racemic), the inhibition in [1] amounted to 46.1%.
In general, IC50 refers to the concentration that gives 50% inhibition. Turning to `COC(=O)c1ccc(CN2C(=O)C[C@@H](c3ccccc3Cl)[C@H]([N+](=O)[O-])[C@H]2c2ccc(O)cc2)cc1` (racemic), the inhibition in data set [1] was determined as 33.1%. In addition, the Activity entry in the data set with BV-2 [2], in the data set on BV-2 [3] and in the data set with BV-2 [4] was “Dose-dependent effect” in each case. Besides, the results for the IC50 in the data set with BV-2 [2], with BV-2 [3] and with BV-2 [4] were 80 nM, 90 nM and 3490 nM, respectively.
For `COc1ccc(CN2C(=O)C[C@@H](c3ccccc3Cl)[C@H]([N+](=O)[O-])[C@H]2c2ccc(O)cc2)cc1` (racemic), the inhibition in [1] amounted to 28.7%.
Still for that read-out and setting: in the case of `COc1cc(OC)cc([C@@H]2CC(=O)N(Cc3ccccc3)[C@H](c3ccc(O)cc3)[C@H]2[N+](=O)[O-])c1` (racemic) it was 55%; in that of `COC(=O)c1ccc(CN2C(=O)C[C@@H](c3ccccc3)[C@H]([N+](=O)[O-])[C@H]2c2ccc(O)cc2)cc1` (racemic), 36.3%.
Consider `COc1cccc(CN2C(=O)C[C@@H](c3ccccc3)[C@H]([N+](=O)[O-])[C@H]2c2ccc(O)cc2)c1` (racemic), for which the inhibition in data set [1] is 51.7%.
The same measure, in the same setting: in the case of `COc1cccc(CN2C(=O)C[C@@H](c3ccccc3Cl)[C@H]([N+](=O)[O-])[C@H]2c2ccc(O)cc2)c1` (racemic) it was 50%; in that of `O=C1C[C@@H](c2ccccc2Cl)[C@H]([N+](=O)[O-])[C@@H](c2ccc(O)cc2)N1Cc1cccnc1` (racemic), 41.6%; in that of `COc1cc(OC)cc([C@@H]2CC(=O)N(Cc3cccnc3)[C@H](c3ccc(O)cc3)[C@H]2[N+](=O)[O-])c1` (racemic), 54%.
Still for that read-out and setting: for `O=C1C[C@@H](c2ccccc2Cl)[C@H]([N+](=O)[O-])[C@@H](c2ccc(O)cc2)N1Cc1ccccc1` (racemic) the value was 11.2%.
The same measure, in the same setting: in the case of `COc1ccc(CN2C(=O)C[C@@H](c3ccc(C)cc3)[C@H]([N+](=O)[O-])[C@H]2c2ccc(O)cc2)cc1` (racemic) it was 30.6%; in that of `COc1cccc(CN2C(=O)C[C@@H](c3ccc(C)cc3)[C@H]([N+](=O)[O-])[C@H]2c2ccc(O)cc2)c1` (racemic), 48.9%.
`Cc1ccc([C@@H]2CC(=O)N(Cc3ccccc3)[C@H](c3ccc(O)cc3)[C@H]2[N+](=O)[O-])cc1` (racemic): the inhibition in data set [1] amounted to 44.1%.
The same measure, in the same setting: in the case of `Cc1ccc(CN2C(=O)C[C@@H](c3ccc(C)cc3)[C@H]([N+](=O)[O-])[C@H]2c2ccc(O)cc2)cc1` (racemic) it was 42.1%.
`COc1cc(OC)cc([C@@H]2CC(=O)N(Cc3ccc(OC)c(OC)c3)[C@H](c3ccc(O)cc3)[C@H]2[N+](=O)[O-])c1` (racemic): the Activity entry in [5] was “Non-toxic”; in data set [6], “Non-toxic”; in the data set on SH-SY5Y [8] it was “Non-toxic”; with BV-2 [2] it was “Dose-dependent effect”; in the data set with BV-2 [3] it was “Dose-dependent effect”; in the data set on SH-SY5Y [10], 82.92%. Further, the Activity entry in the data set with SH-SY5Y [11] and with BV-2 [4] was “Dose-dependent effect” each time. Also, the figures for the inhibition in data set [1], in data set [7] and in [9] were 59.1%, “Dose-dependent effect” and “Dose-dependent effect”, respectively. In addition, the IC50 was determined as 30 nM in the data set on BV-2 [2], 80 nM with BV-2 [3] and 210 nM in the data set on BV-2 [4]. For the same compound, the inhibition entry in data set [12] is “Active”.
The compound `Cc1ccc(CN2C(=O)C[C@@H](c3ccccc3)[C@H]([N+](=O)[O-])[C@H]2c2ccc(O)cc2)cc1` (racemic) came in with an inhibition in data set [1] of 39.9%.
For `O=C1C[C@@H](c2ccccc2)[C@H]([N+](=O)[O-])[C@@H](c2ccc(O)cc2)N1Cc1cccnc1` (racemic), the inhibition in data set [1] was 43.3%; in data set [9], “Dose-dependent effect”.
`COc1cccc(CN2C(=O)C[C@@H](c3cc(OC)cc(OC)c3)[C@H]([N+](=O)[O-])[C@H]2c2ccc(O)cc2)c1` (racemic) returned an inhibition in [1] of 56.9%. The Activity entry in the data set on BV-2 [2], in the data set with BV-2 [3] and with BV-2 [4] was “Dose-dependent effect” in each case. Besides, the concentration for half-maximal inhibition (IC50) in the data set on BV-2 [2] was 170 nM; with BV-2 [3], 20 nM; with BV-2 [4], 850 nM.
`O=C1C[C@@H](c2ccccc2)[C@H]([N+](=O)[O-])[C@@H](c2ccc(O)cc2)N1Cc1ccc(F)cc1` (racemic) displayed an inhibition in [1] of 6.39%.
On the same count and under the same terms, in the case of `O=C1C[C@@H](c2ccccc2)[C@H]([N+](=O)[O-])[C@@H](c2ccc(O)cc2)N1Cc1ccccc1` (racemic) it was 43.6%; in that of `COc1cc([C@@H]2[C@@H]([N+](=O)[O-])[C@H](c3ccccc3Cl)CC(=O)N2Cc2ccccc2)ccc1O` (racemic), 11.8%; in that of `COc1ccc(CN2C(=O)C[C@@H](c3ccccc3)[C@H]([N+](=O)[O-])[C@H]2c2ccc(O)cc2)cc1OC` (racemic), 49.2%.
Same read-out and setting: for `COc1ccc(CN2C(=O)C[C@@H](c3ccccc3)[C@H]([N+](=O)[O-])[C@H]2c2ccc(O)cc2)cc1` (racemic) the value was 46.1%.
